The record followed here is ChEMBL document CHEMBL4038330, “Discovery of Potent Orally Active Protease-Activated Receptor 1 (PAR1) Antagonists Based on Andrographolide” (J Med Chem, 2017).

Data set [1] relates to Rattus norvegicus. As to the kind of experiment: Toxicity in Wistar rat assessed as behavioral abnormalities at 5 mg/kg, po measured up to 24 hrs post dose. The format is organism-based. The following applies: in vivo. A digest of the protocol: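 Male Wistar rats given 1 mg/kg iv or 5 mg/kg intragastrically. Behaviour observed for abnormalities over the 24 h sampling period.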

In data set [2] the test system is Platelet. Description: Effect on ADP-stimulated platelet aggregation in human platelet-rich plasma up to 10 uM preincubated for 20 mins followed by ADP stimulation measured after 5 mins by aggregometric analysis. The format is ADME, cell-based. A digest of the protocol:
(§1)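 Human platelet-rich plasma stimulated with TRAP 15 µM, ADP 10 µM or collagen 5 µg/mL. ADP and collagen tests went up to 10 µM compound. Three separate experiments per agonist. Mean IC50 taken from IC50s of the independent experiments; values given as median ± SD.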

Data set [3] concerns Platelet. As to the kind of experiment: Effect on collagen-stimulated platelet aggregation in human platelet-rich plasma up to 10 uM preincubated for 20 mins followed by collagen stimulation measured after 5 mins by aggregometric analysis. The format is ADME, cell-based. In a few lines:
as §1

For data set [4], the system named is ADP-stimulated platelet aggregation. As to the kind of experiment: Toxicity in guinea pig assessed as inhibition of ADP-stimulated platelet aggregation at 10 mg/kg, po pretreated for 2 hrs followed by ADP stimulation measured after 5 mins. The format is organism-based, Cavia porcellus. The following applies: in vivo.
Data set [5] in a line: Tmax in Wistar rat at 1 mg/kg, iv administered as bolus dose measured up to 24 hrs post dose by HPLC-MS/MS analysis. The following applies: in vivo. The format is ADME, organism-based. In a few lines:
(§2)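 Male Wistar rats, n = 6 per group, given 1 mg/kg intravenously or 5 mg/kg intragastrically. Blood concentrations followed over 24 h. Non-compartmental analysis; values as median ± SD. Bioavailability from oral versus intravenous exposure.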

The nature of data set [6]: Cmax in Wistar rat at 1 mg/kg, iv administered as bolus dose measured up to 24 hrs post dose by HPLC-MS/MS analysis. The format is ADME, organism-based. Set-up: dose 1 mg/kg, route intravenous. The following applies: in vivo. In a few lines: as §2
The test system of data set [7] is Rattus norvegicus. Description: VRT (0 to infinity) in Wistar rat at 5 mg/kg, po measured up to 24 hrs post dose by HPLC-MS/MS analysis. The following applies: in vivo. The format is ADME, organism-based.
A short description of data set [8]: Tmax in Wistar rat at 5 mg/kg, po measured up to 24 hrs post dose by HPLC-MS/MS analysis. The format is ADME, organism-based. The following applies: in vivo. In a few lines:
as §2

The test system of data set [9] is Rattus norvegicus. As to the kind of experiment: Apparent volume of distribution in Wistar rat at 5 mg/kg, po measured up to 24 hrs post dose by HPLC-MS/MS analysis. The format is ADME, organism-based. The following applies: in vivo. A digest of the protocol:
as §2

Data set [10] in a line: Cmax in Wistar rat at 5 mg/kg, po measured up to 24 hrs post dose by HPLC-MS/MS analysis. Type of data set: ADME, organism-based. Set-up: dose 5 mg/kg, route oral. The following applies: in vivo. In a few lines: as §2

With `CC1CC[C@@H]2C(C)(C)[C@H](O)CC[C@@]2(C)[C@@H]1/C=C/c1ccc(-c2cccc(F)c2)cn1` (single isomer, unassigned), the Activity result with Rattus norvegicus [1], in the data set with Platelet [2] and with Platelet [3] was “Non-Toxic” each time. In addition, in data set [4], the inhibition at 5 min was found to be 6.7%. For the same compound, the results for the Tmax in [5] and in [8] were 1.2 min and 2.5 h, respectively. The Cmax in data set [6] is 1730 ng/mL; in [10], 229 ng/mL. Besides, the VRT in the data set on Rattus norvegicus [7] was determined as 25 ha2. For the same compound, in the data set with Rattus norvegicus [9], the “Vd(app)” value worked out at 20 L/kg.
